High-throughput results as filed in PubChem BioAssay.
Hits are enriched below; roughly 3% of the tested compounds scored in any of these assays.
UCH37 inh = inhibitors of human deubiquitinating enzyme UCH37 | inhibition, % (test concentration not listed) | purified proteasome/UCH37, Ub-AMC cleavage fluorescence | actives 0.33% (n = 330,000) | Q9Y5K5;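 active = mean inhibition over replicate wells above about 20%, limit read from the data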;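 note: 0% = compound-free wells with enzyme and 100% = wells lacking proteasome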
Target sequence (Q9Y5K5 whole entry, looked up): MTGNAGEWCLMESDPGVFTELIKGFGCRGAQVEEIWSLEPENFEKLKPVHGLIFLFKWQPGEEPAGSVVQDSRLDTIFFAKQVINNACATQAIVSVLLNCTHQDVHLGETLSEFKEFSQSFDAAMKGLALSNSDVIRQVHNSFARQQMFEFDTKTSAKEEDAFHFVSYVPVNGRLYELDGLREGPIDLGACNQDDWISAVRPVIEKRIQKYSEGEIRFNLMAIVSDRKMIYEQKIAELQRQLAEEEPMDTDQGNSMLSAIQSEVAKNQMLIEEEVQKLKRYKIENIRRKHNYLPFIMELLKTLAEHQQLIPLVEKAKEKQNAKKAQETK
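Material: Human UCH37 enzyme supplied as purified proteasome complex | Schedule: 30 min preincubation with enzyme, 25 min cleavage at room temperature | Detection: AMC fluorescence 355/460 nm | Measure: % inhibition of Ub-AMC cleavage fluorescence | Controls: Wells without proteasome as full block, compound-free enzyme plus substrate as uninhibited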
MEKK2 mut-MEK5 = signal of MEK5 binding to mutant human MEKK2 PB1 domain. bead flow cytometry, Alexa488-MEK5 binding to MEKK2 mutant. percent response, % at 10 µM. actives 0.35% (n = 290,000); in the data active = percent response above about 24%, passing the limit was not always enough
MEKK2 WT-MEK5 = raises or lowers MEK5 binding to wildtype human MEKK2 PB1 domain | actives 1.1% (n = 290,000) | bead flow cytometry, Alexa488-MEK5 binding to MEKK2 WT; actives lie on both sides | Q9Y2U5 | binding response (% of control), % at 10 µM; in the data active = binding response below about 67% or above about 130%
MEKK3 PB1 HTS = raises or lowers MEK5 binding to the human MEKK3 PB1 domain | Q99759 | bead-based flow cytometry, Alexa488-MEK5 binding to MEKK3; actives lie on both sides; 0 = blocked by unlabeled MEK5, 100 = vehicle | binding response (% of control), % at 10 µM | actives 1.4% (n = 290,000) | AID 1529;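 active = binding response more than 3 SD above or below the average of its plate-row segment, actives on both sides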;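 note: Alexa488 bead fluorescence after subtracting the streptavidin-only scavenger bead signal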
Apaf-1 inh = blocks human Apaf-1 apoptosome activity | inhibition, % at 20 µM | reconstituted apoptosome caspase-3 activity, DEVD-Rh110 fluorescence | actives 0.71% (n = 330,000) | AID 489030 | O14727; active = inhibition of at least 40% at 20 µM;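 note: plate controls were DMSO wells for no effect and DEVD-CHO caspase inhibitor wells for full effect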
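System – cell-free apoptosome with Apaf-1, procaspase-3 and caspase-9 · Buffer or medium – pH 7.5 Hepes buffer with CHAPS, BSA, DTT · Also added – cytochrome c with DEVD-Rh110 · Times – 30 min compound preincubation, 50 min activation, room temperature · Technique – Rh110 fluorescence intensity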
UBC13 polyUb = inhibitors of human UBC13 polyubiquitin chain formation; TR-FRET; P61088; inhibition, % at 20 µM; actives 0.47% (n = 330,000); in the data active = inhibition above about 45%, passing the limit was not always enough
Target sequence (P61088 whole entry, looked up): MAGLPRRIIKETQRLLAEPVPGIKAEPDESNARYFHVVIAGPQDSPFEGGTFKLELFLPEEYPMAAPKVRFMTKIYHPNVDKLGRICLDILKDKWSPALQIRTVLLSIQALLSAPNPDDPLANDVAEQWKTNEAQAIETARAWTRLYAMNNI
MEKK2wt confirm = raises or lowers MEK5 binding to wildtype human MEKK2, retest. shares compounds with MEKK3 PB1 HTS. bead flow cytometry, Alexa488-MEK5 binding to MEKK2 WT; actives lie on both sides. binding response (% of control), % at 10 µM. actives 2.4% (n = 5,900). AID 1892; in the data active = binding response below about 16% or above about 210%; inactive = in between
MEKK2mut confirm = signal of MEK5 binding to mutant human MEKK2, retest. shares compounds with MEKK3 PB1 HTS. bead flow cytometry, Alexa488-MEK5 binding to MEKK2 mutant. percent response, % at 10 µM. actives 2% (n = 5,900). AID 1893; in the data active = percent response mostly above about 71%, no sharp cut-off; inactive = mostly below about 38%;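 note: higher means compound restores mutant binding toward wildtype level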
MEKK3-MEK5 inh = MEKK3-MEK5 PB1 inhibition, single concentration confirmation; shares compounds with MEKK3 PB1 HTS; AID 1894; bead flow cytometry, Alexa488-MEK5 binding to MEKK3; active compounds read low; binding response (% of control), % at 10 µM; actives 1.8% (n = 5,900);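 active = binding response below 72% of control, or above a set upper limit, though filed actives all read lower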;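 note: 100% = DMSO only wells and 0% = binding blocked by excess unlabeled MEK5; lower values mean stronger disruption of MEK5 binding to MEKK3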
Numbers without * were called inactive; [ ] = another dose, or the depositor's remark.

Results for Cc1cc(-c2csc(N)n2)c(C)n1-c1ccc(Cl)c(Cl)c1 ?
UCH37 inh: 2; MEKK2 mut-MEK5: 1; MEKK2 WT-MEK5: 109; MEKK3 PB1 HTS: 153*; Apaf-1 inh: 7; UBC13 polyUb: -2; MEKK2wt confirm: 101; MEKK2mut confirm: -4; MEKK3-MEK5 inh: 101

How did CCC(/C=C1\Sc2ccc(OC)cc2N1CC)=C\c1sc2ccc(OC)cc2[n+]1CCCS(=O)(=O)[O-] do in these assays?
UCH37 inh: 9; MEKK2 mut-MEK5: -45; MEKK2 WT-MEK5: 6.0*[inhibitor]; MEKK3 PB1 HTS: 56*[inhibitor]; Apaf-1 inh: 9; UBC13 polyUb: -20; MEKK2wt confirm: 17*[inhibitor]; MEKK2mut confirm: -32; MEKK3-MEK5 inh: 64*

What do the screens show for `CCc1nc(SCC(=O)Nc2c(C)nn(C)c2C)c2cnn(-c3ccccc3)c2n1`?
UCH37 inh: 1

How did CSc1nc(O)c(Nc2cccc(Cl)c2)c(=O)[nH]1 do in these assays?
MEKK2 mut-MEK5: -6; MEKK2 WT-MEK5: 92; MEKK3 PB1 HTS: 94; Apaf-1 inh: -4; UBC13 polyUb: -5

What do the screens show for `Cc1cccc(-n2c(-c3ccccc3)c[nH]c2=S)c1C`?
UCH37 inh: 3; MEKK2 mut-MEK5: 0; MEKK2 WT-MEK5: 101; MEKK3 PB1 HTS: 98; Apaf-1 inh: 13; UBC13 polyUb: 2

How did CN(CC(=O)Nc1cccc(F)c1)C(=O)CN1C(=O)NC2(CCCCC2)C1=O do in these assays?
UCH37 inh: 2; Apaf-1 inh: 4; UBC13 polyUb: 0

What do the screens show for `O=C(NCCN1CCN(c2cccc(Cl)c2)CC1)Nc1ccccc1`?
UCH37 inh: 2; MEKK2 mut-MEK5: 3; MEKK2 WT-MEK5: 110; MEKK3 PB1 HTS: 108; Apaf-1 inh: 4; UBC13 polyUb: 12

How did C/C(=N/NS(=O)(=O)c1cc(C)ccc1C)c1ccncc1 do in these assays?
MEKK2 mut-MEK5: 6; MEKK2 WT-MEK5: 102; MEKK3 PB1 HTS: 100; Apaf-1 inh: 3; UBC13 polyUb: -8

What do the screens show for `OCCCCNCc1ccc(OCc2ccc(Cl)cc2Cl)cc1`?
UCH37 inh: 4; MEKK2 mut-MEK5: 34*; MEKK2 WT-MEK5: 169*; MEKK3 PB1 HTS: 110; Apaf-1 inh: 14; UBC13 polyUb: 12; MEKK2wt confirm: 163; MEKK2mut confirm: 75*; MEKK3-MEK5 inh: 108

Results for CCCCn1c(=O)[nH]c(=O)c2c1nc(-c1cc(Cl)c(OC)c(OC)c1)n2C ?
UCH37 inh: -96; MEKK2 mut-MEK5: 16; MEKK2 WT-MEK5: 132; MEKK3 PB1 HTS: 114; Apaf-1 inh: 15; UBC13 polyUb: 5

What do the screens show for `O=C(c1cc(COc2c(F)cccc2F)on1)N1C[C@H]2CC[C@H]1C2`?
UCH37 inh: 5; MEKK2 mut-MEK5: -24; MEKK2 WT-MEK5: 68; MEKK3 PB1 HTS: 49*[inhibitor]; Apaf-1 inh: 13; UBC13 polyUb: -3; MEKK2wt confirm: 18; MEKK2mut confirm: -26; MEKK3-MEK5 inh: 39*

What do the screens show for `COc1ccc2[nH]cc(CCNC(C)=O)c2c1`?
UCH37 inh: 1; MEKK2 mut-MEK5: 44*; MEKK2 WT-MEK5: 106; MEKK3 PB1 HTS: 108; Apaf-1 inh: -3; UBC13 polyUb: 17; MEKK2wt confirm: 100; MEKK2mut confirm: -1; MEKK3-MEK5 inh: 102
